# TCR-CD3 inh: inhibitors of human TCR-CD3 interaction, primary screen, biochemical, fluorescence, TAMRA-labeled TCR probe | T-cell receptor (TCR) | inhibition, % at 9.4 µM | 0.37% of 360,000 active | AID 651800, 2012; in the data active = inhibition above about 19%;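 also: recombinant mutant TCR 2C K166C tagged with TAMRA read by polarization; 0% = receptor in buffer alone and 100% = receptor with positive control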
# ABHD4 inh: ABHD4 inhibitors, primary screen, biochemical, fluorescence polarization, mouse | purified mABHD4, FP-Rh probe fluorescence polarization | inhibition, % at 8.92 µM | AID 720543, 2013 | 0.54% of 370,000 active;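 active = inhibition exceeding the mean over every tested compound plus 3 SD, cut at about 30% in these data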;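 also: 0% = plate median of compound wells and 100% = S159A mutant with DMSO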
#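 Test system: mABHD4 protein; Read-out basis: % inhibition; Incubation: 45 min + 60 min at 25 °C; Repeats: single replicate; Technique: fluorescence polarization with parallel and perpendicular emission, 525/598 nm; Compound: 8.92 µM, single dose; Benchmarks: full inhibition S159A mutant plus DMSO, zero as sample-well median.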
# pPAFAH inh: pPAFAH enzyme inhibitors, primary screen, biochemical, fluorescence polarization, human | AID 463082, 2010 | 1.5% of 330,000 active | inhibition, % at 3.39 µM | Platelet-activating factor acetylhydrolase (Homo sapiens), Q13093 | recombinant pPAFAH, FP-rhodamine probe fluorescence polarization;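 active = inhibition above the mean inhibition across the screen plus 3 SD, cut at about 25% in these data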;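 also: inhibitors block binding of the rhodamine activity-based probe so polarization drops; 0% = enzyme with DMSO and 100% = wells lacking pPAFAH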
# Target sequence (Q13093 whole entry, looked up): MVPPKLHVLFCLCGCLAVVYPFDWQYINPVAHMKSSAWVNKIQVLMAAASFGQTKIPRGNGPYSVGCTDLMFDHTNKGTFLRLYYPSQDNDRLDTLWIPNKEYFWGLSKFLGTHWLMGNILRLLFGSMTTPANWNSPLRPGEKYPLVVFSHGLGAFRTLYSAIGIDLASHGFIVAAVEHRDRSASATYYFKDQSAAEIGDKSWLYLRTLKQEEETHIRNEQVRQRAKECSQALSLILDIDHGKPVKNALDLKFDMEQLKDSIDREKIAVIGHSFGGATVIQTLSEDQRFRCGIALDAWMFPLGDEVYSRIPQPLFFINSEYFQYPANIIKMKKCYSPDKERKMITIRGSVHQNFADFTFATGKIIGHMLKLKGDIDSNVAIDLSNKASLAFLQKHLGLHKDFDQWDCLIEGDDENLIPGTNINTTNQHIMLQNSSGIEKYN
# SIAE primary: human SIAE inhibitors, primary screen, biochemical, fluorescence polarization, FP-Rh probe, 1536-well HTS. 0.69% of 370,000 active. Sialate O-acetylesterase (Homo sapiens), Q9HAT2. inhibition, % at 9.66 µM. SIAE FP-Rh probe binding;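 active = inhibition above a cutoff: mean of compounds within the control limits plus 3 SD of those, cut at about 17% in these data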;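 also: 0% = plate median of compound wells and 100% = probe without SIAE protein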
# HTRA1 inhibitor: HTRA1 serine protease inhibitors, primary screen, biochemical, fluorescence polarization, HTS; Q92743; recombinant HTRA1, FP-rhodamine activity-based probe; inhibition, % at 5.96 µM; 0.5% of 340,000 active; in the data active = inhibition above about 36%;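 also: 0% = enzyme with DMSO and 100% = wells lacking enzyme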
# SIAE confirm: human SIAE inhibitors, retest, confirmation, biochemical, fluorescence polarization, FP-Rh probe, triplicate; 13% of 2,300 active; inhibition, % at 9.66 µM; shares compounds with SIAE primary; SIAE FP-Rh activity-based probe;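 active = mean inhibition of the replicates above the hit cutoff set in the primary screen, cut at about 17% in these data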;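 also: 0% = SIAE with DMSO and probe and 100% = probe without SIAE; inhibitors lower polarization as more probe stays unbound to SIAE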
# * = called active by the depositor; x = not tested or not shown. Shown are actives, neighbours in structure and some others; about 2.3% of the full set was active somewhere.
SMILES,TCR-CD3 inh,ABHD4 inh,pPAFAH inh,SIAE primary,HTRA1 inhibitor,SIAE confirm
COc1cc(C(=O)Nc2scc(-c3ccc(C)cc3)c2C(=O)O)cc(OC)c1OC,4.9,-15.1,8.4,40.7*,-3.4,34.7*
CCOC(=O)c1c(C)[nH]c(C(=O)OCC(=O)Nc2cc(C)nn2-c2ccccc2)c1C,3.5,-0.6,0.1,17.9*,-5.2,-2.5
CCOC(=O)c1ccc(NC(=S)N2CCCC(C)C2)cc1 (stereo not drawn),-5.4,6.2,-0.8,1.5,-2.1,x
OCC(CCc1c[nH]c2ccccc12)c1c[nH]c2ccccc12 (stereo not drawn),-3.7,12.3,x,8.7,x,x
CC(=O)c1ccc(N2CCN(c3ccccc3O)CC2)c([N+](=O)[O-])c1,-9.3,9.5,4.5,30.9*,2.9,-2.2
CC(C)(C)NC(=O)C1c2ccccc2OCC(=O)N1CCCN1CCOCC1 (stereo not drawn),-5.6,-6.4,x,-0.3,x,x
CN(Cc1cnn(-c2ccc(F)cc2)c1)C(=O)[C@H]1O[C@@H](n2cnc3c(N)ncnc32)[C@H](O)[C@@H]1O,-2.5,-1.5,x,41.2*,x,45.1*
COc1cc(/C=N/NC(=O)c2cccc(N3CCCC3=O)c2)ccc1O,0.7,7.9,4.6,-1.0,-1.6,x
O=S1(=O)CC(N2CCSCC2)CN1Cc1cn(Cc2ccc(Cl)cc2)nn1 (stereo not drawn),-1.2,-8.3,x,-7.9,x,x
CCOC(=O)C1CN(S(C)(=O)=O)c2cc(CC(=O)OC)ccc2O1 (stereo not drawn),5.5,3.6,5.3,28.6*,0.5,5.3
COc1cccc(/C=C/C(=O)OCC(=O)NCCNC(=O)COC(=O)/C=C/c2cccc(OC)c2)c1,-0.4,5.2,4.3,-4.2,2.9,x
COc1ccccc1-n1c(C)nc2cc(C(=O)O)ccc21,7.7,-0.4,5.6,17.2*,9.8,-2.1
CC(C)C[C@H]1COc2cc(Br)ccc2S(=O)(=O)N1Cc1cn(CCC2OCCO2)nn1,x,-7.6,x,-2.5,x,x
O=C(c1cccc(C(F)(F)F)c1)N1CC[C@H]2[C@H](CCCN2Cc2ccccc2)C1,x,0.1,x,-1.2,x,x
CSc1cccc(NC(=S)N(CCN(C)C)C(C)c2ccncc2)c1 (stereo not drawn),5.6,4.3,3.8,23.1*,-10.3,-4.9
CN(C)c1cccc(CNC(=O)c2csc([C@@H]3O[C@H](CO)[C@H](O)[C@H](O)[C@H]3O)n2)c1,1.4,3.2,x,19.9*,x,6.4
CN=C1S/C(=C/c2cc(C)n(-c3cc(C)ccc3OC)c2C)C(=O)N1C,x,4.8,x,2.2,x,x
COc1ccc(C(=O)Nc2ccc(N3CCOCC3)cc2)cc1S(=O)(=O)NC1CCCC1,-2.9,2.3,4.9,17.1*,4.5,-5.7
Nc1c(C(=O)O)ccc2c1C(=O)c1ccccc1C2=O,7.7,1.8,8.6,-17.2,1.9,x
Cc1ccc(-n2ncc3c(N4CCN(c5ccccc5)CC4)ncnc32)c(C)c1,-1.0,8.3,8.1,17.8*,8.5,2.5
O=C(NC(C(=O)N/N=C/c1ccccc1)c1n[nH]c(=O)c2ccccc12)c1ccccc1 (stereo not drawn),7.5,-4.2,3.3,-6.5,-23.6,x
CCCCN(CC)CCCNC(=O)c1cn(C)c(=O)c2c1c1ccccc1n2C,-4.1,-1.4,5.0,18.6*,-0.5,-2.9
CN1CCN(c2nc3ccccc3nc2C(C#N)S(=O)(=O)c2ccccc2)CC1 (stereo not drawn),-3.8,-0.1,6.3,0.0,x,x
CC(C)(C)c1cc(C(=O)C[n+]2ccc(C(=O)NCCCO)cc2)cc(C(C)(C)C)c1O,-1.9,-12.3,-0.4,17.9*,-3.5,0.3
NC(=O)c1cc(S(=O)(=O)N2CCCC2)ccc1OCCOc1ccccc1F,2.4,8.2,x,21.3*,-3.2,0.7
SMILES,TCR-CD3 inh,ABHD4 inh,pPAFAH inh,SIAE primary,HTRA1 inhibitor,SIAE confirm
O=C(Nc1ccc(F)cc1)Nc1cc(S(=O)(=O)N2CCOCC2)ccc1N1CCCC1,0.0,2.3,2.6,20.2*,-1.3,17.4*
CC(C)c1ccc(O)c(NC(=O)c2ncn[nH]2)c1,-2.1,13.8,5.6,-1.9,4.3,x
O=[N+]([O-])c1ccc(O)c(-c2nc(-c3ccccc3)c(-c3cccs3)[nH]2)c1,3.7,-0.3,11.4,17.1*,2.5,6.6
C=CCN1C(=O)[C@H](CC(=O)NCCC(C)C)[C@@]2(C(=O)OCC)CCCC=C12,x,-0.1,x,1.3,x,x
CN(C)c1cccc(-c2nccc(N3CCC(C(N)=O)CC3)n2)c1,x,-2.0,x,1.0,x,x
COc1cc(CNc2ccc3[nH]c(=O)[nH]c3c2)ccc1OCc1ccc(F)cc1,-3.0,16.8,10.5,21.7*,6.9,-1.2
C#CCNC(=O)C[C@@H]1C(=O)N(CCc2ccc(Cl)cc2)/C2=C/CCCCC[C@@]21C(=O)OCC,x,20.7,x,-3.8,x,x
COc1ccc(-c2c(-c3cc(OC)cc(OC)c3)n(C)c3ccc(Br)cc23)cc1,-2.3,5.4,0.7,4.7,-0.5,x
COc1cc(/C=N/NC(=O)c2cc(-c3ccco3)nc3ccccc23)cc(OC)c1O,-2.7,5.7,20.8,5.9,14.6,x
Cc1cccc(-c2c3c(=O)n(C)c(=O)n(C)c3cn2CC2CCCO2)c1 (stereo not drawn),2.6,-1.6,-0.7,18.6*,3.0,-2.8
O=C(Nc1cccc(-c2csc(Nc3ccccc3)n2)c1)c1cc([N+](=O)[O-])cc(C(F)(F)F)c1,5.7,-3.5,29.5*,32.2*,-7.0,12.3
COc1cccc(-c2ccc(CC[C@H]3O[C@H]4CC[C@@H](CO)O[C@H]4C[C@H]3NC(=O)c3cnccn3)cc2)c1,x,-8.3,x,-4.2,x,x
COc1ccc(CCN2C(=O)COc3ccccc3C2C(=O)Nc2c(C)cccc2C)cc1OC (stereo not drawn),7.2,-0.4,x,-1.4,x,x
COc1ccc(N2CCN(c3ncnc4c3[nH]c3ccccc34)CC2)cc1,-1.2,10.9,16.7,4.0,-1.7,x
COc1ccc(C(=O)Nc2cc(OC)c(NC(=O)Nc3ccccc3)cc2OC)cc1,11.9,14.7,x,22.8*,4.2,9.2
CC(=O)Nc1c(NC(C)(C)C)c2ccccc2oc1=O,-2.0,2.7,-1.9,20.8*,9.1,0.6
Cc1ccc(S(=O)(=O)N2CCOC23CCN(S(=O)(=O)c2cccs2)CC3)cc1,-5.2,2.7,1.3,18.3*,3.4,3.9
Fc1c(F)c(F)c(/C=N/NC(=S)Nc2cccnc2)c(F)c1F,-1.9,0.3,0.4,3.8,0.8,x
CCOC(=O)c1c(CN2CCCCC2)n(C)c2cc(Br)c(O)c(CN(C)C)c12,x,x,-3.0,x,-4.3,x
COc1cc(OC)cc(C(=O)NC(=S)Nc2cccnc2)c1,-6.6,-6.7,3.5,7.6,-7.1,x
COC(=O)[C@]12C[C@H](CC(=O)NCc3ccccc3)C(=O)N(Cc3ccc4c(c3)OCO4)C1=C[C@H](C(C)C)O[C@@H]2C1CC1,x,-3.4,x,5.6,x,x

# High-throughput results from PubChem.
